Experimental data published in ChEMBL document CHEMBL2163269, “Double-headed sulfur-linked amino acids as first inhibitors for betaine-homocysteine S-methyltransferase 2” (J Med Chem, 2012).
Activity calls are given as the source filed them. The calls are words filed in the database; no cut-off is given here.

Tests used:
[1] = biological target: T1, Betaine--homocysteine S-methyltransferase 1 (Homo sapiens) (UniProt Q93088); assay: Inhibition of recombinant human BHMT expressed in Escherichia coli […] at 20 uM
T1 sequence (whole entry): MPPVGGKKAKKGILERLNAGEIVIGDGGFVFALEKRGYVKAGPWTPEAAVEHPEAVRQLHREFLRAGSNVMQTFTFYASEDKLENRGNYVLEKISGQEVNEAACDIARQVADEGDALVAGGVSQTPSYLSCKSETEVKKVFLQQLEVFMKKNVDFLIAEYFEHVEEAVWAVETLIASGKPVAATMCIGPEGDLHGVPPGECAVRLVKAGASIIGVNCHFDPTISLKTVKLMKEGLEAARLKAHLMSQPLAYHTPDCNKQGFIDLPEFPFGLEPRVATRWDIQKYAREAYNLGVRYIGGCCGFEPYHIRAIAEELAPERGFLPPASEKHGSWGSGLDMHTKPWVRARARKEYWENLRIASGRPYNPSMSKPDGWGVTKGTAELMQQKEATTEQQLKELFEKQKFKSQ
In short: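 Human BHMT at 0.2 or 0.4 μM in 0.5 mL. 30 min at 37 °C, blanks without enzyme subtracted. Percent inhibition at 20 μM inhibitor in tetraplicates, means ± SEM.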

[2] = biological target: T2, S-methylmethionine--homocysteine S-methyltransferase BHMT2 (Homo sapiens) (UniProt Q9H2M3); assay: Inhibition of recombinant human BHMT2 expressed in Escherichia coli […] at 20 uM
T2 sequence (whole entry): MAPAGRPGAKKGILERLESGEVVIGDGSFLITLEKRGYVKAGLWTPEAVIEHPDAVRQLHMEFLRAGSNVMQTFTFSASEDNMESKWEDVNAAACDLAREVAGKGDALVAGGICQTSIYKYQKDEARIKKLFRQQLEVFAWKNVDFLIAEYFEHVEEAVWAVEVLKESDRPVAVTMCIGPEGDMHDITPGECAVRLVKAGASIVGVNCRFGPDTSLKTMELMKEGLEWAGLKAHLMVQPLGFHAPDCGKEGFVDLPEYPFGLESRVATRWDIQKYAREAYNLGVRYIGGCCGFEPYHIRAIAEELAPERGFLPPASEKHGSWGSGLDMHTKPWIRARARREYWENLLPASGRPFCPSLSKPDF
In short: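 BHMT-2 copurified with BHMT, 0.2–1 μM total protein. Reaction: 0.25 mM SMM (0.3 μCi), 2.5 mM D,L-Hcy, 0.2 mM ZnCl2, 0.1% β-mercaptoethanol, 50 mM Tris/HCl pH 7.5, 60 min at 37 °C. Methanol stop, product isolated on Dowex 1×4. Percent inhibition at 20 μM, tetraplicates, means ± SEM.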

[3] = biological target: T3, S-methylmethionine--homocysteine S-methyltransferase BHMT2 (Homo sapiens, UniProt Q9H2M3); assay: Competitive inhibition of recombinant human BHMT2 expressed in Escherichia coli […] by Dixon plot method in presence of D,L-homocysteine; conditions: read-out: Ki(app)
T3 sequence (Q9H2M3 whole entry): T2 sequence (whole entry)
In short: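 BHMT-2 copurified with BHMT on chitin affinity. 0.2 mL reaction: 0.25 mM SMM (0.3 μCi), 0.2 mM ZnCl2, 0.1% β-mercaptoethanol, 50 mM Tris/HCl pH 7.5. D,L-Hcy varied 75–250 μM, inhibitor 0–300 nM. 60 min at 37 °C, methanol stop, Dowex 1×4 column. Triplicates, four separate measurements. Kiapp read from line intersection.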

[4] = biological target: T3, S-methylmethionine--homocysteine S-methyltransferase BHMT2; assay: Inhibition of recombinant human BHMT2 expressed in Escherichia coli […]
In short: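 BHMT-2 stabilized by copurification with BHMT, 0.2–1 μM total protein. 0.2 mL: 0.25 mM radiolabeled SMM (0.3 μCi), 2.5 mM D,L-Hcy, 0.2 mM ZnCl2, 0.1% β-mercaptoethanol, 50 mM Tris/HCl pH 7.5. 60 min at 37 °C, Dowex separation. At least nine inhibitor concentrations in duplicate. IC50 by nonlinear regression, ±SEM of three independent runs.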

[5] = biological target: T4, Betaine--homocysteine S-methyltransferase 1 (Homo sapiens, UniProt Q93088); assay: Inhibition of recombinant human BHMT expressed in Escherichia coli […]
T4 sequence (Q93088 whole entry): T1 sequence (whole entry)
In short: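 Human BHMT at 0.2 or 0.4 μM in 0.5 mL. Mix: 2 mM 14C-betaine (0.15 μCi), 1 mM fresh D,L-Hcy, 50 mM Tris/HCl pH 7.5, 0.07% β-mercaptoethanol. 30 min at 37 °C, ice-water stop, no-enzyme blank subtracted. At least nine inhibitor concentrations, duplicates. IC50 by nonlinear regression, ±SEM from three independent runs.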

SMILES	inhibition [1]	inhibition [2]	Ki [3]	IC50 [4]	IC50 [5]
CC(C)(CCSCC[C@H](N)C(=O)O)CCC(N)C(=O)O (mixture of isomers)	Active	–	–	–	–
N[C@@H](CCSCSCC[C@H](N)C(=O)O)C(=O)O	–	inactive	–	–	–
CC(CCSCC[C@H](N)C(=O)O)CCC(N)C(=O)O (mixture of isomers)	28%	> 90%	0.077 µM	3.6 µM	76.6 µM

Next, values leading:

inhibition [1]	inhibition [2]	Ki [3]	IC50 [4]	IC50 [5]	SMILES
Active	inactive	–	–	–	NC(CCSCCCCC(=O)O)C(=O)O (stereo not given)
–	60%	–	–	–	N[C@@H](CCSCCSCC[C@H](N)C(=O)O)C(=O)O
